Source: PMC3701955 (Bioorganic & medicinal chemistry, 2012)
Where two headings read alike, the source gives them in different places.

Experiments:
[1] = assay type: in vivo; settings: female Sprague–Dawley rats, iv; for Biodistribution of radioactivity, Liver / Biodistribution of radioactivity in brain region, Amygdala / Biodistribution of radioactivity in brain region, Basal Hypothalamus / Biodistribution of radioactivity in brain region, Cerebellum / Biodistribution of radioactivity in brain region, Dorsal Striatum / Biodistribution of radioactivity in brain region, Remaining Brain / Biodistribution of radioactivity, Blood / Biodistribution of radioactivity, Heart / Biodistribution of radioactivity, Kidney / Biodistribution of radioactivity, Lung / Biodistribution of radioactivity, Muscle / Biodistribution of radioactivity, Uterus / Biodistribution of radioactivity, Brain: mean ± SD; for Biodistribution of radioactivity, Brain: total brain
OTR of the CNS = biological target: T1, OTR of the CNS (Rattus norvegicus, UniProt P70536); assay: PET imaging of the brain using a rat model; assay type: in vivo, Sprague–Dawley rats; settings: rats, 90 min ([18F]3) or 45 min ([11C]4) scan
T1 sequence (P70536 1-388): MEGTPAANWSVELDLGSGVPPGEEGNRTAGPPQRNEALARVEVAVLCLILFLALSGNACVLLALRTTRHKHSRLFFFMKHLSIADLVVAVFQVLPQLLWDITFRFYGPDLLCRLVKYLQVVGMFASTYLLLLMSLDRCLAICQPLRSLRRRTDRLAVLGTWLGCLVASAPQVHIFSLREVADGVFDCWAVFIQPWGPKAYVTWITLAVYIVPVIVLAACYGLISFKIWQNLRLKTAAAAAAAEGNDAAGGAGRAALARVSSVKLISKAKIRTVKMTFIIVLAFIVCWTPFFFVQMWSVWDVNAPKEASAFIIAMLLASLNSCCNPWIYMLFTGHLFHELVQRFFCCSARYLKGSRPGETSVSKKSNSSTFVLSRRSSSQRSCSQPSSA

OTR and V1aR = assay: Receptor autoradiography with the radioligand on prairie vole brain slices; assay type: binding; settings: 70 pM radioligand
Outline: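 Prairie vole brains were cut at 20 μm from prefrontal cortex through nucleus accumbens and ventral pallidum, stored at −80 °C, and thawed. Sections were dipped in 0.1% paraformaldehyde/PBS pH 7.4 and rinsed in 50 mM Tris pH 7.4. They were incubated 1 h with 70 pM radioiodinated test compound without competitor, then washed in 50 mM Tris + 2% MgCl2 pH 7.4, air-dried, and exposed to film 72 h. Six animals per study.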

In the case of “1-(4-(3,4-Dihydroquinolin-1(2H)-yl)piperidin-1-yl)-2-(2-(2-[^18F]fluoroethoxy)-4-((1-(methylsulfonyl)piperidin-4-yl)oxy)phenyl)ethanone [[^18F]3]”, the “in vivo stability of the radiolabel (thyroid / bone uptake over time)” value [1] is reported as “appeared to remain intact”, the “Biodistribution of radioactivity, Liver” value ([1]; 15 min) is reported as 1.81 ± 0.36 %ID/g and the “Biodistribution of radioactivity, Liver” value ([1]; 30 min) is reported as 1.41 ± 0.17 %ID/g. The “Biodistribution of radioactivity, Liver” value ([1]; 60 min) was 0.98 ± 0.44 %ID/g, the “Biodistribution of radioactivity, Liver” value ([1]; 120 min) was 1.18 ± 0.18 %ID/g and the “viability for in vivo PET imaging of brain OTR” value (OTR of the CNS) was “not viable for in vivo PET imaging of the OTR of the CNS”.

In the case of `CS(=O)(=O)N1CCC(Oc2ccc(CC(=O)N3CCC(N4C(=O)CCc5ccccc54)CC3)c(O[11CH3])c2)CC1` [[^11C]4, 1-(1-(2-(2-[^11C]methoxy-4-((1-(methylsulfonyl)piperidin-4-yl)oxy)phenyl)acetyl)piperidin-4-yl)-3,4-dihydroquin olin-2(1H)-one], the “viability for in vivo PET imaging of brain OTR” value (OTR of the CNS) is reported as “not viable for in vivo PET imaging of the OTR of the CNS”.

For `CS(=O)(=O)N1CCC(Oc2ccc(CC(=O)N3CCC(N4C(=O)CCc5ccccc54)CC3)c(OC/C=C\[125I])c2)CC1` [[^125I]2, (Z)-1-(1-(2-(2-(3-[125I] Iodoallyloxy)-4-(1-(methylsulfonyl)piperidin-4-yloxy)phenyl)acetyl)piperidin-4-yl)-3,4-dihydroquinolin-2(1H)-one], the “in vivo stability of the radiolabel (thyroid / bone uptake over time)” value [1] was “broken down readily in vivo at the iodine position”, the “Biodistribution of radioactivity in brain region, Amygdala” value (“Biodistribution … Amygdala” for short) ([1]; 15 min) was 0.06 ± 0.01 %ID/g and the “Biodistribution of radioactivity in brain region, Basal Hypothalamus” value (shortened to “Biodistribution … Basal Hypothalamus”) ([1]; 15 min) was 0.04 ± 0.01 %ID/g. For the same molecule, the “Biodistribution of radioactivity in brain region, Cerebellum” value (“Biodistribution … Cerebellum” for short) ([1]; 15 min) was 0.03 ± 0.01 %ID/g, the “Biodistribution of radioactivity in brain region, Dorsal Striatum” value (“Biodistribution … Dorsal Striatum” below) ([1]; 15 min) was 0.03 ± 0.01 %ID/g and the “Biodistribution of radioactivity in brain region, Remaining Brain” value (“Biodistribution … Remaining Brain” below) ([1]; 15 min) was 0.03 ± 0.01 %ID/g. For the same molecule, the “Biodistribution of radioactivity, Blood” value ([1]; 15 min) was 0.22 ± 0.14 %ID/g, the “Biodistribution of radioactivity, Heart” value ([1]; 15 min) was 0.51 ± 0.41 %ID/g and the “Biodistribution of radioactivity, Kidney” value ([1]; 15 min) was 0.38 ± 0.20 %ID/g. The “Biodistribution of radioactivity, Liver” value ([1]; 15 min) was 2.12 ± 1.73 %ID/g, the “Biodistribution of radioactivity, Lung” value ([1]; 15 min) was 1.79 ± 1.78 %ID/g and the “Biodistribution of radioactivity, Muscle” value ([1]; 15 min) was 0.10 ± 0.09 %ID/g. For the same molecule, the “Biodistribution of radioactivity, Uterus” value ([1]; 15 min) was 0.22 ± 0.16 %ID/g, the “Biodistribution of radioactivity, Brain” value ([1]; 15 min) was 0.02 ± 0.01 %ID/g and the “Biodistribution … Amygdala” value ([1]; 30 min) was 0.08 ± 0.06 %ID/g. For the same molecule, the “Biodistribution … Basal Hypothalamus” value ([1]; 30 min) was 0.03 ± 0.01 %ID/g, the “Biodistribution … Cerebellum” value ([1]; 30 min) was 0.03 ± 0.01 %ID/g and the “Biodistribution … Dorsal Striatum” value ([1]; 30 min) was 0.03 ± 0.01 %ID/g. For the same molecule, the “Biodistribution … Remaining Brain” value ([1]; 30 min) was 0.02 ± 0.01 %ID/g, the “Biodistribution of radioactivity, Blood” value ([1]; 30 min) was 0.23 ± 0.23 %ID/g and the “Biodistribution of radioactivity, Heart” value ([1]; 30 min) was 0.39 ± 0.38 %ID/g. The “Biodistribution of radioactivity, Kidney” value ([1]; 30 min) was 0.31 ± 0.27 %ID/g, the “Biodistribution of radioactivity, Liver” value ([1]; 30 min) was 1.91 ± 1.88 %ID/g and the “Biodistribution of radioactivity, Lung” value ([1]; 30 min) was 1.02 ± 1.13 %ID/g. For the same molecule, the “Biodistribution of radioactivity, Muscle” value ([1]; 30 min) was 0.09 ± 0.08 %ID/g, the “Biodistribution of radioactivity, Uterus” value ([1]; 30 min) was 0.16 ± 0.16 %ID/g and the “Biodistribution of radioactivity, Brain” value ([1]; 30 min) was 0.02 ± 0.01 %ID/g. For the same molecule, the “Biodistribution … Amygdala” value ([1]; 60 min) was 0.06 ± 0.01 %ID/g, the “Biodistribution … Basal Hypothalamus” value ([1]; 60 min) was 0.03 ± 0.01 %ID/g and the “Biodistribution … Cerebellum” value ([1]; 60 min) was 0.03 ± 0.01 %ID/g. The “Biodistribution … Dorsal Striatum” value ([1]; 60 min) was 0.02 ± 0.01 %ID/g, the “Biodistribution … Remaining Brain” value ([1]; 60 min) was 0.02 ± 0.01 %ID/g and the “Biodistribution of radioactivity, Heart” value ([1]; 60 min) was 0.39 ± 0.12 %ID/g. The “Biodistribution of radioactivity, Kidney” value ([1]; 60 min) was 0.46 ± 0.04 %ID/g, the “Biodistribution of radioactivity, Liver” value ([1]; 60 min) was 3.01 ± 0.50 %ID/g and the “Biodistribution of radioactivity, Lung” value ([1]; 60 min) was 0.66 ± 0.32 %ID/g. For the same molecule, the “Biodistribution of radioactivity, Muscle” value ([1]; 60 min) was 0.15 ± 0.03 %ID/g, the “Biodistribution of radioactivity, Uterus” value ([1]; 60 min) was 0.31 ± 0.08 %ID/g and the “Biodistribution of radioactivity, Brain” value ([1]; 60 min) was 0.02 ± 0.01 %ID/g. The “Biodistribution … Basal Hypothalamus” value ([1]; 120 min) was 0.04 ± 0.01 %ID/g, the “Biodistribution … Cerebellum” value ([1]; 120 min) was 0.03 ± 0.01 %ID/g and the “Biodistribution … Dorsal Striatum” value ([1]; 120 min) was 0.02 ± 0.01 %ID/g. For the same molecule, the “Biodistribution … Remaining Brain” value ([1]; 120 min) was 0.02 ± 0.01 %ID/g, the “Biodistribution of radioactivity, Blood” value ([1]; 120 min) was 0.31 ± 0.17 %ID/g and the “Biodistribution of radioactivity, Kidney” value ([1]; 120 min) was 0.29 ± 0.15 %ID/g. For the same molecule, the “Biodistribution of radioactivity, Liver” value ([1]; 120 min) was 1.91 ± 1.02 %ID/g, the “Biodistribution of radioactivity, Lung” value ([1]; 120 min) was 0.41 ± 0.27 %ID/g and the “Biodistribution of radioactivity, Muscle” value ([1]; 120 min) was 0.10 ± 0.05 %ID/g. The “Biodistribution of radioactivity, Uterus” value ([1]; 120 min) was 0.22 ± 0.13 %ID/g, the “Biodistribution of radioactivity, Brain” value ([1]; 120 min) was 0.02 ± 0.01 %ID/g and the “autoradiographic binding to brain regions” value (OTR and V1aR) was “bind to receptors in the NAcc and VP”.
